Laboratory results: ChEMBL document CHEMBL1154448, “Thiazolyl/oxazolyl formazanyl indoles as potent anti-inflammatory agents” (Eur J Med Chem, 2008)

Assays:
[1] = Acute toxicity in ip dosed albino mouse assessed as mortality after 24 hrs; format: organism-based; conditions: in vivo, read-out: ALD50
Summary of the method: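 Albino mice of either sex (20-28 g), separate groups given graded intraperitoneal doses; percent mortality recorded 24 h after dosing; approximate 50% lethal dose (ALD50) calculated by the method of Smith.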

[2] = system: Rattus norvegicus; test: Antiinflammatory activity in Albino rat assessed as inhibition of carrageenan-induced paw edema at 50 mg/kg, po administered 1 hr before carrageenan challenge by micro-pipette method relative to control; format: functional; set-up: scale not given: the % may be the effect or the level left
Summary of the method: (§1)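 Rats of either sex, 75-125 g, in groups of 6 (one control group). Compounds were suspended in gum acacia and given orally 1 h before carrageenin. Foot volume was measured by micro-pipette before and at 1 and 3 h after carrageenin. % activity was calculated from the mean oedema volumes of treated (Vt) and control (Vc) groups.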

[3] = system: Mus musculus; test: Analgesic activity in mouse assessed as protection against phenylquinone-induced writhes at 50 mg/kg, po administered 1 hr before phenylquinone challenge relative to control; format: functional
Summary of the method: (§2)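 Mice in groups of 5 were dosed orally and, 1 h later, injected i.p. with 0.25 mL of 0.02% phenylquinone in 5% ethanol. Writhes per mouse were counted for 5 min, between 5 and 10 min after the irritant. % protection = (1 − mean writhes in test group / mean writhes in control group) × 100.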

[4] = system: Mus musculus; test: Analgesic activity in mouse assessed as protection against phenylquinone-induced writhes at 100 mg/kg, po administered 1 hr before phenylquinone challenge relative to control; format: functional; summary of the method: as §2
[5] = Toxicity in ip dosed Albino rat assessed as ulcerogenic activity after 8 hrs; format: organism-based; conditions: in vivo, read-out: UD50
Summary of the method: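 Adult albino rats of either sex, in groups of 10, non-pregnant, fasted 24 h with water allowed. Drugs were given i.p. and animals killed 8 h later. Stomach, duodenum and jejunum were examined with a hand lens for epithelial shedding, red spots or bleeding, and erosion or ulceration. Any one sign was scored as ulcerogenic. Result reported as UD50.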

[6] = system: Rattus norvegicus; test: Antiinflammatory activity in Albino rat assessed as inhibition of carrageenan-induced paw edema at 25 mg/kg, po administered 1 hr before carrageenan challenge by micro-pipette method relative to control; format: functional; set-up: scale not given: the % may be the effect or the level left; summary of the method: as §1
[7] = system: Rattus norvegicus; test: Antiinflammatory activity in Albino rat assessed as inhibition of carrageenan-induced paw edema at 100 mg/kg, po administered 1 hr before carrageenan challenge by micro-pipette method relative to control; format: functional; set-up: scale not given: the % may be the effect or the level left; summary of the method: as §1
[8] = system: Mus musculus; test: Analgesic activity in mouse assessed as protection against phenylquinone-induced writhes at 25 mg/kg, po administered 1 hr before phenylquinone challenge relative to control; format: functional; summary of the method: as §2

Work on `COc1ccc(/N=N/C(=N\c2nc(-c3c(-c4ccc(Cl)cc4)[nH]c4ccccc34)cs2)c2c[nH]c3ccccc23)cc1` yielded an LD50 at 24 h [1] greater than 800 mg/kg, an Activity [2] of 19.2% and an Activity [3] of 18.8%.

In the case of `COc1ccc(/N=N/C(=N\c2nc(-c3c(-c4ccc(Cl)cc4)[nH]c4ccccc34)cs2)c2c(C)[nH]c3ccccc23)cc1`, the LD50 at 24 h [1] is reported as greater than 800 mg/kg, the Activity [2] is reported as 15.4% and the Activity [3] is reported as 13.7%.

In the case of `Clc1ccc(/N=N/C(=N\c2nc(-c3c(-c4ccc(Cl)cc4)[nH]c4ccccc34)cs2)c2c(-c3ccccc3)[nH]c3ccccc23)cc1`, the LD50 at 24 h [1] is reported as greater than 800 mg/kg, the Activity [2] is reported as 23.1% and the Activity [3] is reported as 21.9%.

With `Cc1[nH]c2ccccc2c1/C=N/c1nc(-c2c(-c3ccc(Cl)cc3)[nH]c3ccccc23)co1` the LD50 at 24 h [1] was greater than 800 mg/kg, the Activity [2] was 21.3% and the Activity [3] was 19.9%.

Work on `Cc1[nH]c2ccccc2c1/C=N/c1nc(-c2c(-c3ccc(Cl)cc3)[nH]c3ccccc23)cs1` yielded an Activity [4] of 64.6%, a TD50 at 8 h [5] of 200 mg/kg and an Activity [6] of 36.4%. For the same compound, the LD50 at 24 h [1] was greater than 1000 mg/kg, the Activity [7] was 68.2% and the Activity [2] was 53.3%. It also gave an Activity [3] of 51.4% and an Activity [8] of 35.1%.

For `CCc1[nH]c2ccccc2c1/C=N/c1nc(-c2c(-c3ccc(Cl)cc3)[nH]c3ccccc23)co1`, the LD50 at 24 h [1] was greater than 800 mg/kg, the Activity [2] was 17.3% and the Activity [3] was 16.2%.

In the case of `CCc1[nH]c2ccccc2c1/C=N/c1nc(-c2c(-c3ccc(Cl)cc3)[nH]c3ccccc23)cs1`, the LD50 at 24 h [1] is reported as greater than 800 mg/kg, the Activity [2] is reported as 25.8% and the Activity [3] is reported as 23.2%.

Compound `COc1ccc(/N=N/C(=N\c2nc(-c3c(-c4ccc(Cl)cc4)[nH]c4ccccc34)co2)c2c[nH]c3ccccc23)cc1` has an LD50 at 24 h [1] greater than 800 mg/kg, an Activity [2] of 20.6% and an Activity [3] of 19.2%.

`Clc1ccc(/N=N/C(=N\c2nc(-c3c(-c4ccc(Cl)cc4)[nH]c4ccccc34)cs2)c2c[nH]c3ccccc23)cc1` gave an LD50 at 24 h [1] greater than 800 mg/kg, an Activity [2] of 9.6% and an Activity [3] of 8.5%.

`COc1ccc(/N=N/C(=N\c2nc(-c3c(-c4ccc(Cl)cc4)[nH]c4ccccc34)cs2)c2c(-c3ccccc3)[nH]c3ccccc23)cc1` gave an LD50 at 24 h [1] greater than 800 mg/kg, an Activity [2] of 11.5% and an Activity [3] of 10.5%.

Compound `CCc1[nH]c2ccccc2c1C(=N/c1nc(-c2c(-c3ccc(Cl)cc3)[nH]c3ccccc23)co1)/N=N/c1ccc(Cl)cc1` has an LD50 at 24 h [1] greater than 800 mg/kg, an Activity [2] of 23.5% and an Activity [3] of 21.5%.

Compound `CCc1[nH]c2ccccc2c1C(=N/c1nc(-c2c(-c3ccc(Cl)cc3)[nH]c3ccccc23)co1)/N=N/c1ccc(OC)cc1` has an LD50 at 24 h [1] greater than 800 mg/kg, an Activity [2] of 25.2% and an Activity [3] of 23.9%.

Work on `Cc1[nH]c2ccccc2c1C(=N/c1nc(-c2c(-c3ccc(Cl)cc3)[nH]c3ccccc23)cs1)/N=N/c1ccc(Cl)cc1` yielded an LD50 at 24 h [1] greater than 800 mg/kg, an Activity [2] of 21.2% and an Activity [3] of 19.8%.

In the case of `CCc1[nH]c2ccccc2c1C(=N/c1nc(-c2c(-c3ccc(Cl)cc3)[nH]c3ccccc23)cs1)/N=N/c1ccc(Cl)cc1`, the LD50 at 24 h [1] is reported as greater than 800 mg/kg, the Activity [2] is reported as 17.3% and the Activity [3] is reported as 16.2%.

Work on `Clc1ccc(/N=N/C(=N\c2nc(-c3c(-c4ccc(Cl)cc4)[nH]c4ccccc34)co2)c2c[nH]c3ccccc23)cc1` yielded an LD50 at 24 h [1] greater than 800 mg/kg, an Activity [2] of 16.2% and an Activity [3] of 14.7%.

In the case of `COc1ccc(/N=N/C(=N\c2nc(-c3c(-c4ccc(Cl)cc4)[nH]c4ccccc34)co2)c2c(C)[nH]c3ccccc23)cc1`, the LD50 at 24 h [1] is reported as greater than 800 mg/kg, the Activity [2] is reported as 19.1% and the Activity [3] is reported as 17.8%.

Compound `Clc1ccc(/N=N/C(=N\c2nc(-c3c(-c4ccc(Cl)cc4)[nH]c4ccccc34)co2)c2c(-c3ccccc3)[nH]c3ccccc23)cc1` has an LD50 at 24 h [1] greater than 800 mg/kg, an Activity [2] of 27.9% and an Activity [3] of 26.3%.

`Cc1[nH]c2ccccc2c1C(=N/c1nc(-c2c(-c3ccc(Cl)cc3)[nH]c3ccccc23)co1)/N=N/c1ccc(Cl)cc1` showed an LD50 at 24 h [1] greater than 800 mg/kg, an Activity [2] of 22.1% and an Activity [3] of 21.2%.

Compound `COc1ccc(/N=N/C(=N\c2nc(-c3c(-c4ccc(Cl)cc4)[nH]c4ccccc34)co2)c2c(-c3ccccc3)[nH]c3ccccc23)cc1` has an LD50 at 24 h [1] greater than 800 mg/kg, an Activity [2] of 17.6% and an Activity [3] of 15.2%.

Compound `Clc1ccc(-c2[nH]c3ccccc3c2-c2csc(/N=C/c3c(-c4ccccc4)[nH]c4ccccc34)n2)cc1` has an LD50 at 24 h [1] of 800 mg/kg and an Activity [2] of 19.7%.

For `Clc1ccc(-c2[nH]c3ccccc3c2-c2csc(/N=C/c3c[nH]c4ccccc34)n2)cc1`, the LD50 at 24 h [1] was greater than 800 mg/kg, the Activity [2] was 31.8% and the Activity [3] was 30.6%.

`Clc1ccc(-c2[nH]c3ccccc3c2-c2coc(/N=C/c3c[nH]c4ccccc34)n2)cc1` gave an LD50 at 24 h [1] greater than 800 mg/kg, an Activity [2] of 22.7% and an Activity [3] of 20.9%.

With `Clc1ccc(-c2[nH]c3ccccc3c2-c2coc(/N=C/c3c(-c4ccccc4)[nH]c4ccccc34)n2)cc1` the LD50 at 24 h [1] was greater than 800 mg/kg, the Activity [2] was 25.3% and the Activity [3] was 23.7%.

With `CCc1[nH]c2ccccc2c1C(=N/c1nc(-c2c(-c3ccc(Cl)cc3)[nH]c3ccccc23)cs1)/N=N/c1ccc(OC)cc1` the LD50 at 24 h [1] was greater than 800 mg/kg, the Activity [2] was 13.5% and the Activity [3] was 12.3%.

With `CCCCC1C(=O)N(c2ccccc2)N(c2ccccc2)C1=O` [PHENYLBUTAZONE] the Activity [4] was 62.3%, the TD50 at 8 h [5] was 66.7 mg/kg and the Activity [6] was 15.2%. For the same compound, the Activity [7] was 65.4%, the Activity [2] was 38.8% and the Activity [3] was 37.2%. It also gave an Activity [8] of 13.7%.
